Tested on: HEK-293T
Experiment: Multiplex assay against HEK293T;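 as to Population Tubulin-Different-Phenotype (%): share of the cells with healthy nuclei that show this phenotype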
Format: toxicity, cell-based
Settings: human
Outline: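 Per cents of healthy-nucleus cells form the tubulin, mitochondrial-mass and membrane-permeability phenotype values. Live cells were stained at seeding with Hoechst33342, BioTracker Green Microtubule Cytoskeleton Dye, MitoTracker Red and Annexin V Alexa Fluor 680. After compound addition they were imaged on a CQ1 microscope at 37°C and 5% CO2, and CellPathfinder machine-learning gating split them into Hoechst high-intensity objects or normal cells, normal cells into healthy, pyknosed or fragmented nuclei, and pyknosed cells into mitotic or apoptotic.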

[1] = 12 h, 1 µM, compound concentration 1 uM, replicate 1
[2] = 12 h, 1 µM, compound concentration 1 uM, replicate 2
[3] = 12 h, 10 µM, compound concentration 10 uM, replicate 1
[4] = 12 h, 10 µM, compound concentration 10 uM, replicate 2
[5] = 24 h, 1 µM, compound concentration 1 uM, replicate 1
[6] = 24 h, 1 µM, compound concentration 1 uM, replicate 2
[7] = 24 h, 10 µM, compound concentration 10 uM, replicate 1
[8] = 24 h, 10 µM, compound concentration 10 uM, replicate 2
[9] = 48 h, 1 µM, compound concentration 1 uM, replicate 1
[10] = 48 h, 1 µM, compound concentration 1 uM, replicate 2
[11] = 48 h, 10 µM, compound concentration 10 uM, replicate 1
[12] = 48 h, 10 µM, compound concentration 10 uM, replicate 2

For `CCCc1cc(C)[nH]c(=O)c1CNC(=O)c1cc(-c2ccc(N3CCN(C(C)C)CC3)nc2)cc2c1cnn2C(C)C`, the “Population Apoptotic (%)” value [1] was 63%, the “Population Fragmented Nuclei (%)” value [1] was 13% and the “Population Healthy Nuclei (%)” value [1] was 25%. For the same compound, the “Population Hoechst High Intensity Objects (%)” value [1] was 13%, the “Population Membrane Permeable-Phenotype (%)” value [1] was 9% and the “Population Mitochondria Different-Phenotype (%)” value [1] was 97%. The “Population Mitotic Cells (%)” value [1] was 36%, the “Population Normal (%)” value [1] was 86% and the “Population Pyknosed Nuclei (%)” value [1] was 60%. The “Population Tubulin-Different-Phenotype (%)” value [1] was 86%, the “Total Cell Count” value [1] was 193 and the “Population Apoptotic (%)” value [2] was 51%. For the same compound, the “Population Fragmented Nuclei (%)” value [2] was 4%, the “Population Healthy Nuclei (%)” value [2] was 27% and the “Population Hoechst High Intensity Objects (%)” value [2] was 3%. The “Population Membrane Permeable-Phenotype (%)” value [2] was 3%, the “Population Mitochondria Different-Phenotype (%)” value [2] was 87% and the “Population Mitotic Cells (%)” value [2] was 48%. For the same compound, the “Population Normal (%)” value [2] was 96%, the “Population Pyknosed Nuclei (%)” value [2] was 67% and the “Population Tubulin-Different-Phenotype (%)” value [2] was 94%. For the same compound, the “Total Cell Count” value [2] was 200, the “Population Apoptotic (%)” value [3] was 94% and the “Population Fragmented Nuclei (%)” value [3] was 9%. For the same compound, the “Population Healthy Nuclei (%)” value [3] was 20%, the “Population Hoechst High Intensity Objects (%)” value [3] was 20% and the “Population Membrane Permeable-Phenotype (%)” value [3] was 2%. The “Population Mitochondria Different-Phenotype (%)” value [3] was 97%, the “Population Mitotic Cells (%)” value [3] was 5% and the “Population Normal (%)” value [3] was 79%. For the same compound, the “Population Pyknosed Nuclei (%)” value [3] was 69%, the “Population Tubulin-Different-Phenotype (%)” value [3] was 89% and the “Total Cell Count” value [3] was 231. For the same compound, the “Population Apoptotic (%)” value [4] was 96%, the “Population Fragmented Nuclei (%)” value [4] was 5% and the “Population Healthy Nuclei (%)” value [4] was 12%. The “Population Hoechst High Intensity Objects (%)” value [4] was 8%, the “Population Membrane Permeable-Phenotype (%)” value [4] was 11% and the “Population Mitochondria Different-Phenotype (%)” value [4] was 94%. The “Population Mitotic Cells (%)” value [4] was 3%, the “Population Normal (%)” value [4] was 91% and the “Population Pyknosed Nuclei (%)” value [4] was 82%. For the same compound, the “Population Tubulin-Different-Phenotype (%)” value [4] was 100%, the “Total Cell Count” value [4] was 151 and the “Population Apoptotic (%)” value [5] was 79%. The “Population Fragmented Nuclei (%)” value [5] was 11%, the “Population Healthy Nuclei (%)” value [5] was 26% and the “Population Hoechst High Intensity Objects (%)” value [5] was 17%. For the same compound, the “Population Membrane Permeable-Phenotype (%)” value [5] was 4%, the “Population Mitochondria Different-Phenotype (%)” value [5] was 97% and the “Population Mitotic Cells (%)” value [5] was 20%. The “Population Normal (%)” value [5] was 82%, the “Population Pyknosed Nuclei (%)” value [5] was 62% and the “Population Tubulin-Different-Phenotype (%)” value [5] was 97%. The “Total Cell Count” value [5] was 190, the “Population Apoptotic (%)” value [6] was 57% and the “Population Fragmented Nuclei (%)” value [6] was 2%. The “Population Healthy Nuclei (%)” value [6] was 52%, the “Population Hoechst High Intensity Objects (%)” value [6] was 3% and the “Population Membrane Permeable-Phenotype (%)” value [6] was 6%. The “Population Mitochondria Different-Phenotype (%)” value [6] was 94%, the “Population Mitotic Cells (%)” value [6] was 42% and the “Population Normal (%)” value [6] was 96%. For the same compound, the “Population Pyknosed Nuclei (%)” value [6] was 45%, the “Population Tubulin-Different-Phenotype (%)” value [6] was 94% and the “Total Cell Count” value [6] was 239. For the same compound, the “Population Apoptotic (%)” value [7] was 91%, the “Population Fragmented Nuclei (%)” value [7] was 15% and the “Population Healthy Nuclei (%)” value [7] was 16%. For the same compound, the “Population Hoechst High Intensity Objects (%)” value [7] was 19%, the “Population Mitochondria Different-Phenotype (%)” value [7] was 96% and the “Population Mitotic Cells (%)” value [7] was 8%. The “Population Normal (%)” value [7] was 80%, the “Population Pyknosed Nuclei (%)” value [7] was 68% and the “Population Tubulin-Different-Phenotype (%)” value [7] was 77%. The “Total Cell Count” value [7] was 236, the “Population Apoptotic (%)” value [8] was 98% and the “Population Fragmented Nuclei (%)” value [8] was 4%. The “Population Healthy Nuclei (%)” value [8] was 20%, the “Population Hoechst High Intensity Objects (%)” value [8] was 14% and the “Population Membrane Permeable-Phenotype (%)” value [8] was 3%. The “Population Mitochondria Different-Phenotype (%)” value [8] was 100%, the “Population Mitotic Cells (%)” value [8] was 1% and the “Population Normal (%)” value [8] was 85%. For the same compound, the “Population Pyknosed Nuclei (%)” value [8] was 74%, the “Population Tubulin-Different-Phenotype (%)” value [8] was 81% and the “Total Cell Count” value [8] was 151. The “Population Apoptotic (%)” value [9] was 75%, the “Population Fragmented Nuclei (%)” value [9] was 19% and the “Population Healthy Nuclei (%)” value [9] was 46%. The “Population Hoechst High Intensity Objects (%)” value [9] was 9%, the “Population Membrane Permeable-Phenotype (%)” value [9] was 0% and the “Population Mitochondria Different-Phenotype (%)” value [9] was 96%. The “Population Mitotic Cells (%)” value [9] was 24%, the “Population Normal (%)” value [9] was 90% and the “Population Pyknosed Nuclei (%)” value [9] was 33%. For the same compound, the “Population Tubulin-Different-Phenotype (%)” value [9] was 86%, the “Total Cell Count” value [9] was 241 and the “Population Apoptotic (%)” value [10] was 69%. The “Population Fragmented Nuclei (%)” value [10] was 6%, the “Population Healthy Nuclei (%)” value [10] was 68% and the “Population Hoechst High Intensity Objects (%)” value [10] was 2%. For the same compound, the “Population Membrane Permeable-Phenotype (%)” value [10] was 1%, the “Population Mitochondria Different-Phenotype (%)” value [10] was 77% and the “Population Mitotic Cells (%)” value [10] was 30%. The “Population Normal (%)” value [10] was 97%, the “Population Pyknosed Nuclei (%)” value [10] was 25% and the “Population Tubulin-Different-Phenotype (%)” value [10] was 91%. The “Total Cell Count” value [10] was 327, the “Population Apoptotic (%)” value [11] was 95% and the “Population Fragmented Nuclei (%)” value [11] was 20%. The “Population Healthy Nuclei (%)” value [11] was 10%, the “Population Hoechst High Intensity Objects (%)” value [11] was 28% and the “Population Membrane Permeable-Phenotype (%)” value [11] was 5%. For the same compound, the “Population Mitochondria Different-Phenotype (%)” value [11] was 94%, the “Population Mitotic Cells (%)” value [11] was 4% and the “Population Normal (%)” value [11] was 71%. The “Population Pyknosed Nuclei (%)” value [11] was 68%, the “Population Tubulin-Different-Phenotype (%)” value [11] was 61% and the “Total Cell Count” value [11] was 241. The “Population Apoptotic (%)” value [12] was 98%, the “Population Fragmented Nuclei (%)” value [12] was 5% and the “Population Healthy Nuclei (%)” value [12] was 31%. The “Population Hoechst High Intensity Objects (%)” value [12] was 27%, the “Population Membrane Permeable-Phenotype (%)” value [12] was 2% and the “Population Mitochondria Different-Phenotype (%)” value [12] was 100%. The “Population Mitotic Cells (%)” value [12] was 1%, the “Population Normal (%)” value [12] was 72% and the “Population Pyknosed Nuclei (%)” value [12] was 62%. The “Population Tubulin-Different-Phenotype (%)” value [12] was 55% and the “Total Cell Count” value [12] was 148.

Reference: ChEMBL document CHEMBL4689842, “EUbOPEN Chemogenomics Library wave 1” (2021)
